From ChEMBL document CHEMBL1914438, “Synthesis and biological activity of novel N-cycloalkyl-(cycloalkylaryl)-2-[(3-R-2-oxo-2H-[1,2,4]triazino[2,3-c]quinazoline-6-yl)thio]acetamides” (2011)
Calls of active or inactive are those of the source. No cut-off for these calls is given here.

Legend:
[1] = tested on: Photobacterium leiognathi; assay: Antibacterial activity against Photobacterium leiognathi Sh1 assessed as inhibition of bacterial luminescence at 0.25 mg/mL after 10 mins by bioluminometry-based chronic action test; assay type: functional; design: scale not given: the % may be the effect or the level left; conditions: in the assay text read “after 16 to 18 hrs” for “after 10 mins”
In short: (§1)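 Chronic (growth plus luminescence) test with P. leiognathi Sh1 at 10^5 cells/mL in chloride solution, compounds added in DMSO. After 10 min at 25 °C, growth medium added at 1:50 and the mix incubated 16–18 h at 30 °C. Luminescence then measured by bioluminometer as % of untreated control. Tetracycline reference.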

MOLT-4 = assay: Cytotoxicity against human MOLT4 cells assessed as cell growth at 10^-5 M after 48 hrs by SRB assay; assay type: functional; conditions: MOLT-4, 48 h, read-out: Activity
In short: (§2)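 NCI human tumor cell line panel from nine cancer types. Each line was inoculated and preincubated 24–48 h, then exposed to a single concentration (10^-5 M) for 48 h. Growth was read by sulforhodamine B protein staining, measured spectrophotometrically. Value reported as percent growth of treated cells relative to untreated controls.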

HL-60(TB) = assay: Cytotoxicity against human HL-60(TB) cells assessed as cell growth at 10^-5 M after 48 hrs by SRB assay; assay type: functional; conditions: HL-60, 48 h, read-out: Activity
In short: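 NCI one-dose primary screen on the 60-line human tumour panel. Cells were inoculated and preincubated 24–48 h. Compound was added at 10^-5 M with 48 h continuous exposure. Sulforhodamine B protein staining was read spectrophotometrically. Results are percent growth relative to untreated control cells.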

CCRF-CEM = assay: Cytotoxicity against human CCRF-CEM cells assessed as cell growth at 10^-5 M after 48 hrs by SRB assay; assay type: functional; conditions: read-out: Activity
In short: (§3)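 NCI 60-cell-line one-dose primary screen: cells inoculated and preincubated 24–48 h, then test agent added at a single 10^-5 M concentration for a further 48 h. Endpoint is sulforhodamine B protein staining read spectrophotometrically. Reported as percent growth relative to untreated control cells.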

PC-3 = assay: Cytotoxicity against human PC3 cells assessed as cell growth at 10^-5 M after 48 hrs by SRB assay; assay type: functional; conditions: PC-3, 48 h, read-out: Activity; in short: as §2
A549 = assay: Cytotoxicity against human A549 cells assessed as cell growth at 10^-5 M after 48 hrs by SRB assay; assay type: functional; conditions: A549, 48 h, read-out: Activity; in short: as §3
Aspergillus niger = assay: Antifungal activity against Aspergillus niger at 1 to 5 mg/mL after 48 to 72 hrs by stiff-plate agar-diffusion method; assay type: functional, organism-based
In short: (§4)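 Fungal plates run by stiff-plate agar diffusion, substances applied to grooves at 5 mg/mL; 10^9 c.f.u./mL cells; incubation 48–72 h at 28–30 °C. Inhibition zone diameter scored (11–15 mm not sensitive, 16–25 mm sensitive, >25 mm highly sensitive). Nystatin standard; experiments done three times.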

[2] = tested on: Photobacterium leiognathi; assay: Antibacterial activity against Photobacterium leiognathi Sh1 at 0.1 to 0.25 ug/mL; assay type: functional, organism-based
CAKI-1 = assay: Cytotoxicity against human Caki1 cells assessed as cell growth at 10^-5 M after 48 hrs by SRB assay; assay type: functional; conditions: CAKI-1, 48 h, read-out: Activity; in short: as §3
MDA-MB-231 = assay: Cytotoxicity against human MDA-MB-231 cells assessed as cell growth at 10^-5 M after 48 hrs by SRB assay; assay type: functional; conditions: MDA-MB-231, 48 h, read-out: Activity; in short: as §3
Yamadazyma tenuis = assay: Antifungal activity against Candida tenuis at 1 to 5 mg/mL after 48 to 72 hrs by stiff-plate agar-diffusion method; assay type: functional, organism-based; in short: as §4
[3] = tested on: Photobacterium leiognathi; assay: Antibacterial activity against Photobacterium leiognathi Sh1 assessed as inhibition of bacterial luminescence at 0.25 mg/mL after 10 mins by bioluminometry-based acute action test; assay type: functional; design: scale not given: the % may be the effect or the level left
In short: (§5)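 Marine P. leiognathi Sh1 (Azov Sea shrimp isolate) diluted in chloride solution to 10^5 cells/mL; compounds suspended in DMSO mixed with 1 mL bacterial suspension. Acute test: 10 min at 25 °C, then bioluminescence measured by bioluminometer as % of compound-free control. Tetracycline reference.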

UO-31 = assay: Cytotoxicity against human UO31 cells assessed as cell growth at 10^-5 M after 48 hrs by SRB assay; assay type: functional; conditions: UO-31, 48 h, read-out: Activity; in short: as §2
SNB-75 = assay: Cytotoxicity against human SNB75 cells assessed as cell growth at 10^-5 M after 48 hrs by SRB assay; assay type: functional; conditions: SNB-75, 48 h, read-out: Activity; in short: as §2
HCC 2998 = assay: Cytotoxicity against human HCC2998 cells assessed as cell growth at 10^-5 M after 48 hrs by SRB assay; assay type: functional; conditions: HCC 2998, 48 h, read-out: Activity; in short: as §3
Mycobacterium = assay: Antibacterial activity against Mycobacterium luteum at 1 to 5 mg/mL after 24 hrs by stiff-plate agar-diffusion method; assay type: functional, organism-based
In short: (§6)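 Agar diffusion (stiff plate) with test substances at 5 mg/mL in grooves, allowed to diffuse into nutrient agar; inoculum 10^9 c.f.u./mL; bacteria incubated 24 h at 35 °C. Read-out: inhibition zone diameter (not sensitive 11–15 mm, sensitive 16–25 mm, highly sensitive >25 mm). Vancomycin and oxacillin as standards; three repeats.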

SK-MEL-5 = assay: Cytotoxicity against human SK-MEL-5 cells assessed as cell growth at 10^-5 M after 48 hrs by SRB assay; assay type: functional; conditions: SK-MEL-5, 48 h, read-out: Activity; in short: as §2
K562 = assay: Cytotoxicity against human K562 cells assessed as cell growth at 10^-5 M after 48 hrs by SRB assay; assay type: functional; conditions: K562, 48 h, read-out: Activity; in short: as §3
SR = assay: Cytotoxicity against human SR cells assessed as cell growth at 10^-5 M after 48 hrs by SRB assay; assay type: functional; conditions: read-out: Activity; in short: as §2
[4] = tested on: Photobacterium leiognathi; assay: Antibacterial activity against Photobacterium leiognathi Sh1 assessed as inhibition of bacterial luminescence at 0.025 mg/mL after 10 mins by bioluminometry-based acute action test; assay type: functional; design: scale not given: the % may be the effect or the level left; in short: as §5
[5] = tested on: Photobacterium leiognathi; assay: Antibacterial activity against Photobacterium leiognathi Sh1 assessed as inhibition of bacterial luminescence at 0.1 mg/mL after 10 mins by bioluminometry-based chronic action test; assay type: functional; design: scale not given: the % may be the effect or the level left; conditions: in the assay text read “after 16 to 18 hrs” for “after 10 mins”; in short: as §1
Escherichia coli = assay: Antibacterial activity against Escherichia coli at 1 to 5 mg/mL after 24 hrs by stiff-plate agar-diffusion method; assay type: functional, organism-based; in short: as §6
Staphylococcus aureus = assay: Antibacterial activity against Staphylococcus aureus at 1 to 5 mg/mL after 24 hrs by stiff-plate agar-diffusion method; assay type: functional, organism-based; in short: as §6
NCI-H522 = assay: Cytotoxicity against human NCI-H522 cells assessed as cell growth at 10^-5 M after 48 hrs by SRB assay; assay type: functional; conditions: NCI-H522, 48 h, read-out: Activity; in short: as §2
[6] = tested on: Photobacterium leiognathi; assay: Antibacterial activity against Photobacterium leiognathi Sh1 assessed as inhibition of bacterial luminescence at 0.1 mg/mL after 10 mins by bioluminometry-based acute action test; assay type: functional; design: scale not given: the % may be the effect or the level left; in short: as §5
[7] = tested on: Photobacterium leiognathi; assay: Antibacterial activity against Photobacterium leiognathi Sh1 assessed as inhibition of bacterial luminescence at 0.025 mg/mL after 10 mins by bioluminometry-based chronic action test; assay type: functional; design: scale not given: the % may be the effect or the level left; conditions: in the assay text read “after 16 to 18 hrs” for “after 10 mins”; in short: as §1
LOX IMVI = assay: Cytotoxicity against human LOXIMVI cells assessed as cell growth at 10^-5 M after 48 hrs by SRB assay; assay type: functional; conditions: read-out: Activity; in short: as §3

## COc1ccc(-c2nn3c(SCC(=O)O)nc4ccccc4c3nc2=O)cc1
[1]
  Activity: 45%
MOLT-4
  growth at 10 µM: 84.8%
HL-60(TB)
  growth at 10 µM: 63.5%
CCRF-CEM
  growth at 10 µM: 90.7%
PC-3
  growth at 10 µM: 91.7%
A549
  growth at 10 µM: 95.9%
Aspergillus niger
  Activity: inactive
[2]
  Activity: inactive
CAKI-1
  growth at 10 µM: 91.4%
MDA-MB-231
  growth at 10 µM: 89.9%
Yamadazyma tenuis
  Activity: inactive
[3]
  Activity: 0%
UO-31
  growth at 10 µM: 91.6%
SNB-75
  growth at 10 µM: 93.9%
HCC 2998
  growth at 10 µM: 94.7%
Mycobacterium
  Activity: inactive
SK-MEL-5
  growth at 10 µM: 95.4%
K562
  growth at 10 µM: 80.9%
SR
  growth at 10 µM: 65.8%
[4]
  Activity: 105%
[5]
  Activity: 191.5%
Escherichia coli
  Activity: inactive
Staphylococcus aureus
  Activity: inactive
NCI-H522
  growth at 10 µM: 94.9%
[6]
  Activity: 80%
[7]
  Activity: 88.9%
LOX IMVI
  growth at 10 µM: 86.9%
